Sequences and labels used below:
B1: tRNA (parent)
chain: GUUCCGUUGGCGUAAUGGUAACGCGUCUCCCUCCUAAGGAGAAGACUGCGGGUUCGAGUCCCGUACGGAACG

Fewer inactive variants are shown than the library holds.

Variants of B1 are the subject of the series. The series is described as follows: yeast fitness relative to wild type (ratio to wild type); higher = fitter; tRNA-Arg(CCU), competitive growth, 37 C, YPD. In outline:
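Variants of the tRNA-Arg(CCU) gene were chemically synthesised with a 3% per-site mutation rate across 69 sites and placed at the native genomic locus in Saccharomyces cerevisiae. Six parallel replicates of the pooled strains were competed in YPD at 37°C for 24 hours, and gene amplicons from the start and end populations were read by 100-nucleotide paired-end sequencing. Darwinian fitness relative to wild type was derived from changes in genotype frequencies. Genotypes required ≥ 100 starting reads, and estimates < 0.5 were set to 0.5.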
As to GUUCCGUUAGCGUAAUGGUAACGCCACUCUCUCCUAAGGAGAAGACUGCGGGUUCGAGUCCCGUACGGAACG, the yeast fitness is ≤ 0.5. Regarding GUUCCGUUAGCGUAAUGGUAACGCGUCUCCCUCCUAAGGAGAAAACUGCGGGUUCGAGUCCCGUACGGAACG, the yeast fitness turned out to be 0.983.

In the case of GUUCCGUUAGCGUAAUGGUAACGCAUCUCCCUCCUAAGGCGAAGAUUGCGGGUUCGAGUCCCGUACGGAACG, the yeast fitness is 0.727. Take GUUCCGUUAGCGUAAUGGUAACGCGUCUCCCUCCUAACGACAAGACUGCGGGUACGAGUCCCGUACGGAACG: the yeast fitness is ≤ 0.5. Then GUUCCGUUAGCGUAAUGGUAACACGUCUCCCUCCUGAGGAGAAGACUGCGGGUUCGAGUCCCGUACGGAACG, with 0.652; and GUUCCGUUAGCGUAAUGGUAACGCGUCUCCCUCCUAAGAAGAAGGCUGCAGGUUCGAGUCCCGUACGGUACG, with 0.548. Then GUUCCGUUAGCGUAAUGGUAACGCGUCUCCCUCCUAAGGAGAAGACUGCGGGUUCGAGUCCCGUACAGAACG, with 0.883.

As for GUUCCGUUAGCGUAAUGGUAACGCGUCUCCCUCCUAAGGAGAAGACUGCGGGUUCGAGUCCCGUACCGAACG, the yeast fitness stood at 0.932. Then GUUCCGUUAGCGUAAUGGUAACGCGUCUCCCUCCUAAAGAGAAGACUGCGGGUUCGAGUCCCGUACGGAACG, with 0.976; and GUUCCGUUAGCGUAAUGGUAACGCGUCUCCCUCCUAAGGAGAAGACUGCCGGUUCGAGUCCCGUACGGUACG, with 0.752; and GUUCCGUUAGCGUAAUGGUAACGCGUCUCCCUCCUAAGGAGAAGACUGCGAGUUCGAGUCCCGUACGGAACG, with 0.919. Then GUUCCGUUAGCGUAAUGGUAACGCGUCUCCCUCCUAAGGAGAAGACUGCGGGUUCGACUCCCGUACGGAACG, with 0.895. Then GUUCCGUUAGCGUAAUGGUAACGCGUCUCCCUCCUAAGGAGAAGACUGCGGCUUCGAGUCCCGUACGGAACG, with 0.641; and GUUCCGUUAGCGAAAUGGUAACGCGUCUCCCACCUAAGGAGAAGACUGCGGGUUCGAGUCCCGUACGGAACG, with 0.839. GUUCCGUUAGCGUAAUGGUAACGCGUCUCCCUCCUAAGGAGAAGACUGCGGGUUCGACCCCCGUACGGAACG: the yeast fitness stood at 0.632.

With GUUCCGUUAGCGUAAUGGUAACGCGUCUCCCUCCUAAGGAGAAGACUGCGGGUUCAAGUCCCGUACAGAACG, the yeast fitness was found to be 0.632. Then GUUCCGUUAGCGUAAUGGUAACCCGUCUCCCUCCUAAGCAGAAGACUGCGGGUUCGAGUCCCGUACGGAACG, with ≤ 0.5; and GUUCCGUUAGCGUAAUGGUAACGCGUCUCCCUCCUAAGGAGAAGACUACGGGUUCGAGUCCCGUACGGUACG, with 1.07; and GUUCCGUUAGCGUAAUGGUAACGCGUCUCCCUCCUAAGGAGAAGACUACGGGUUCGAGUCCCGUACGGCACG, with 0.87. Then GUUCCGUUAGCGUAAUGGUAACGCGUCUCCCUCCUAAGGAGAAGACUGCCGGUUCGAGUCCGGUAUGGAACG, with 0.687.

As for GUUCCGUUAGCGUAAUGGUAACGCGUCUCCCUCCUAAGGAGAAGACUGCGGGUUCCAGUCUCGUACGGAACG, the yeast fitness was determined as 0.603.

GUUCCGUUAGCGUAAUGGUAACGCCUCUCCCUCCUAAGGAGAAGACUGCGGGUUCGAGUCCUGUACGGAACG: the yeast fitness came out at 0.712.

Regarding GUUCCGUUAGCGUAAUGGUAACGCGUCUCCCUCCUAAGGAGAAGACUCCGGAUUCGAGUCCCGUACGGAACG, the yeast fitness is ≤ 0.5. In the case of GUUCCGUUAGCGUAAUGGUAACGCGUCUCCCUCCUAAGGAGAAGACUCCGGGUUCGAGUCCCGUACGGACCG, the yeast fitness came to 1.08. Then GUUCCGUUAGCGUAAUGGUAACCCGUCUCCCUCCUAAGGAGAAGACUGCGGGUUCGAGUCCCGAACGGAACG, with ≤ 0.5; and GUUCCGUUAGCGUAAUGGUAACGCGUCUCCCUCCUAAAGAGAAGACUGCGGGUUCGAGUCCCGUUCGGAACG, with 0.565. Then GUUCCGUUAGCGUAAUGGUAACGCGUCUCCCUCCUAAGCAGAAGACUGCGGGUUCGAGUCCGGCACGGAACG, with 0.568; and GUUCCGUUAGCGUAAUGGUAACGCGUCUCCCUCCUAAGGAGAAGACUGCGGGUUCGAGUCCCAUACGGAACG, with 1.06; and GUUCCGUUAGCGUAAUGGUAACGCCUCUCUCUCCUAAGGAGAAGACUGCGGGUUCGAGUCCCGUACGGAACG, with 0.679. Consider GUUCCGUUAGCGCAAUGGUAACGCGUCUGCCUCCUAAGGAGAAGACUGCGGGUUCGAGUCCCGUACGGUACG, for which the yeast fitness came to 0.53. For GUUCCGUUAGCGAAGUGGUAACGCGUUUCCCUCCUAAGGAGAAGACUGCGGGUUCGAGUCCCGUACGGAACG, the yeast fitness was ≤ 0.5. For the variant GUUCCGUUAGCGUAACGGUAACGCGUCUGCCUCCUAAGGAGAAGACUGCGGGAUCGAGUCCCGUACGGAACG, the yeast fitness was ≤ 0.5.

As for GUUCCGUUAGCGUAAUGGUAACACGUCUUCCUCCUAAGGAGAGGACUGCGGGUUCGAGUCCCGUACGUAACG, the yeast fitness is ≤ 0.5. Then GUUCCGUUAGCGUAAUGGUAACGCGUCUCCCUCCUAAGGAGAACACUGCGGGUUCGAAUCCCGUACGGAACG, with 0.766; and GUUCCGUUAGCGUAAUGGUAACGCGUCUCCCUCCUAAGGAGAAGACUGCAGGUUCGAGUCCCGUACGGAACG, with 1.

GUUCCGUUAGCGUAAUGGUAACGCGUCUCCCUCCUAAGAAGAAGACUGCGGGUUCGAGUCCCGUACGGAACG: the yeast fitness came to 0.999. Take GUUCCGUUAGCGUAAUGGUAACGCGUCUCCCUCCUAAGGAGAAGACUACGGGUUCGAGUCCCAUACGGUACG: the yeast fitness amounted to 0.764. Then GUUCCGUUAGCGUAAUGGUAACGCGUCUCCCUCCUAAGGAGAAGACUACGGGUUCGAGUCCCGUACGGAUCG, with 1.25.

For the origin of these results see the RNAGym collection of RNA variant scans (doi:10.1126/science.aae0568).
